According to ChEMBL document CHEMBL3865824, “New (E)-1-alkyl-1H-benzo[d]imidazol-2-yl)methylene)indolin-2-ones: Synthesis, in vitro cytotoxicity evaluation and apoptosis inducing studies” (Eur J Med Chem, 2016):

What was measured:
[1] = Cytotoxicity against human MCF10A cells assessed as reduction in cell viability after 48 hrs by MTT assay; type: toxicity, cell-based, MCF-10A
Procedure, shortened: (§1)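 Cells grown in DMEM or MEM with 10% FBS at 37 °C, 5% CO2. Seeded at 1×10^4 cells/well, incubated 48 h, then exposed to compound for 48 h with vehicle control. MTT (5 mg/mL stock) added for 4 h; formazan dissolved in DMSO, absorbance read at 570 nm. Preliminary screen at 50 µM. Compounds giving >50% inhibition were tested for dose-response curves; IC50 derived by linear regression of % inhibition versus concentration. Mean of three independent experiments in triplicate.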

[2] = Selectivity ratio of IC50 for human MCF10A cells to IC50 for human A549 cells; type: ADME, cell-based; details: MCF10A cells versus A549 cells, read-out: Ratio IC50
[3] = Selectivity ratio of IC50 for human MCF10A cells to IC50 for human PC3 cells; type: ADME, cell-based, MCF-10A; details: MCF10A cells versus PC3 cells, read-out: Ratio IC50
[4] = Selectivity ratio of IC50 for human MCF10A cells to IC50 for HGC cells; type: ADME, cell-based, MCF-10A; details: MCF10A cells versus HGC cells, read-out: Ratio IC50
[5] = Selectivity ratio of IC50 for human MCF10A cells to IC50 for […] cells; type: ADME, cell-based, MCF-10A; details: MCF10A cells versus 4TI cells, read-out: Ratio IC50
[6] = Cytotoxicity against HGC cells assessed as growth inhibition at 50 uM after 48 hrs by MTT assay relative to control; type: functional; details: Homo sapiens, read-out: GI; procedure, shortened: as §1
[7] = Cytotoxicity against human DU145 cells assessed as reduction in cell viability after 48 hrs by MTT assay; type: functional, cell-based; details: DU-145, 48 h; procedure, shortened: as §1
[8] = Selectivity ratio of IC50 for human MCF10A cells to IC50 for human MCF7 cells; type: ADME, cell-based, MCF-10A; details: MCF10A cells versus MCF7 cells, read-out: Ratio IC50
[9] = Selectivity ratio of IC50 for human MCF10A cells to IC50 for human BT549 cells; type: ADME, cell-based, MCF-10A; details: MCF10A cells versus BT549 cells, read-out: Ratio IC50
[10] = Selectivity ratio of IC50 for human MCF10A cells to IC50 for human MDA-MB-231 cells; type: ADME, cell-based, MCF-10A; details: MCF10A cells versus MDA-MB-231 cells, read-out: Ratio IC50
[11] = Cytotoxicity against human A549 cells assessed as growth inhibition at 50 uM after 48 hrs by MTT assay relative to control; type: functional; details: A549, 48 h, read-out: GI; procedure, shortened: as §1
[12] = Cytotoxicity against human BT549 cells assessed as growth inhibition at 50 uM after 48 hrs by MTT assay relative to control; type: functional; details: BT-549, 48 h, read-out: GI; procedure, shortened: as §1
[13] = Cytotoxicity against human DU145 cells assessed as growth inhibition at 50 uM after 48 hrs by MTT assay relative to control; type: functional; details: DU-145, 48 h, read-out: GI; procedure, shortened: as §1
[14] = Cytotoxicity against human BT549 cells assessed as reduction in cell viability after 48 hrs by MTT assay; type: functional, cell-based; details: BT-549, 48 h; procedure, shortened: as §1
[15] = Cytotoxicity against human PC3 cells assessed as reduction in cell viability after 48 hrs by MTT assay; type: functional, cell-based; details: PC-3, 48 h; procedure, shortened: as §1
[16] = Cytotoxicity against human PC3 cells assessed as growth inhibition at 50 uM after 48 hrs by MTT assay relative to control; type: functional; details: PC-3, 48 h, read-out: GI; procedure, shortened: as §1
[17] = Cytotoxicity against human MCF7 cells assessed as growth inhibition at 50 uM after 48 hrs by MTT assay relative to control; type: functional; details: MCF7, 48 h, read-out: GI; procedure, shortened: as §1
[18] = Cytotoxicity against HGC cells assessed as reduction in cell viability after 48 hrs by MTT assay; type: functional, cell-based; details: Homo sapiens; procedure, shortened: as §1
[19] = Cytotoxicity against […] cells assessed as reduction in cell viability after 48 hrs by MTT assay; type: functional, cell-based; details: 4T1, 48 h; procedure, shortened: as §1
[20] = Cytotoxicity against human A549 cells assessed as reduction in cell viability after 48 hrs by MTT assay; type: functional, cell-based; details: A549, 48 h; procedure, shortened: as §1
[21] = Cytotoxicity against […] cells assessed as growth inhibition at 50 uM after 48 hrs by MTT assay relative to control; type: functional; details: Mus musculus, 4T1, 48 h; read-out: GI; procedure, shortened: as §1
[22] = Cytotoxicity against human MDA-MB-231 cells assessed as reduction in cell viability after 48 hrs by MTT assay; type: functional, cell-based; details: MDA-MB-231, 48 h; procedure, shortened: as §1
[23] = Cytotoxicity against human MCF7 cells assessed as reduction in cell viability after 48 hrs by MTT assay; type: functional, cell-based; details: MCF7, 48 h; procedure, shortened: as §1
[24] = Cytotoxicity against human MDA-MB-231 cells assessed as growth inhibition at 50 uM after 48 hrs by MTT assay relative to control; type: functional; details: MDA-MB-231, 48 h, read-out: GI; procedure, shortened: as §1
[25] = Selectivity ratio of IC50 for human MCF10A cells to IC50 for human DU145 cells; type: ADME, cell-based, MCF-10A; details: MCF10A cells versus DU145 cells, read-out: Ratio IC50
[26] = Cell cycle arrest in human MDA-MB-231 cells assessed as accumulation at G2/M phase at 4 uM after 24 hrs by propidium iodide staining based FACS analysis (reference value: 26 %); type: functional
Procedure, shortened: (§2)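 MDA-MB-231 at 1×10^6 cells/well treated with 1, 2 or 4 µM for 24 h, with a DMSO control. Cells harvested by trypsin, washed with PBS and fixed in 70% ethanol for 30 min at 4 °C. Stained 15 min at room temperature in the dark with PI buffer containing Triton X and DNase-free RNase A. Analysed by flow cytometry; G0/G1, S and G2/M fractions quantified.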

[27] = Cell cycle arrest in human MDA-MB-231 cells assessed as accumulation at G0/G1 phase at 4 uM after 24 hrs by propidium iodide staining based FACS analysis (reference value: 50.4 %); type: functional; procedure, shortened: as §2
[28] = Cell cycle arrest in human MDA-MB-231 cells assessed as accumulation at S phase at 4 uM after 24 hrs by propidium iodide staining based FACS analysis (reference value: 24.6 %); type: functional; procedure, shortened: as §2

Structure (SMILES): CC(C)n1c(/C=C2/C(=O)Nc3ccc(Cl)cc32)nc2ccccc21
- IC50 at 48 h [1]: 68.8 µM
- selectivity ratio [2]: 2 to 3
- selectivity ratio [3]: 2 to 3
- selectivity ratio [4]: 2 to 3
- selectivity ratio [5]: 2 to 3
- inhibition of growth at 50 µM [6]: > 50%
- IC50 [7]: 36.4 µM
- selectivity ratio [8]: 2 to 3
- selectivity ratio [9]: 2 to 3
- selectivity ratio [10]: 2 to 3
- inhibition of growth at 50 µM [11]: > 50%
- inhibition of growth at 50 µM [12]: > 50%
- inhibition of growth at 50 µM [13]: > 50%
- IC50 [14]: 35.1 µM
- IC50 [15]: 38.1 µM
- inhibition of growth at 50 µM [16]: > 50%
- inhibition of growth at 50 µM [17]: > 50%
- IC50 [18]: 32.8 µM
- IC50 [19]: 35.7 µM
- IC50 [20]: 35.2 µM
- inhibition of growth at 50 µM [21]: > 50%
- IC50 [22]: 25.1 µM
- IC50 [23]: 24 µM
- inhibition of growth at 50 µM [24]: > 50%
- selectivity ratio [25]: 2 to 3

Structure (SMILES): CCN(CC)CCNC(=O)c1c(C)[nH]c(/C=C2\C(=O)Nc3ccc(F)cc32)c1C [SUNITINIB]
- IC50 [7]: 16.4 µM
- IC50 [14]: 15.5 µM
- Activity [26]: 13.9%
- IC50 [20]: 14.4 µM
- IC50 [22]: 7.44 µM
- IC50 [23]: 23.8 µM
- Activity [27]: 67.6%
- Activity [28]: 18.3%
